Results from ChEMBL document CHEMBL5653631, “A Potent and Selective ULK1 Inhibitor Suppresses Autophagy and Sensitizes Cancer Cells to Nutrient Stress” (iScience, 2018).

Tests used:
[1] = molecular target: Tyrosine-protein kinase Lck (Homo sapiens) (UniProt P06239); assay: Inhibition of human recombinant LCK at 40 nM related to control ULK1
[2] = molecular target: T1, Muscle, skeletal receptor tyrosine-protein kinase (Homo sapiens) (UniProt O15146); assay: Inhibition of human recombinant MUSK at 40 nM in presence of ATP by radiometric assay relative to control
T1 sequence (whole entry): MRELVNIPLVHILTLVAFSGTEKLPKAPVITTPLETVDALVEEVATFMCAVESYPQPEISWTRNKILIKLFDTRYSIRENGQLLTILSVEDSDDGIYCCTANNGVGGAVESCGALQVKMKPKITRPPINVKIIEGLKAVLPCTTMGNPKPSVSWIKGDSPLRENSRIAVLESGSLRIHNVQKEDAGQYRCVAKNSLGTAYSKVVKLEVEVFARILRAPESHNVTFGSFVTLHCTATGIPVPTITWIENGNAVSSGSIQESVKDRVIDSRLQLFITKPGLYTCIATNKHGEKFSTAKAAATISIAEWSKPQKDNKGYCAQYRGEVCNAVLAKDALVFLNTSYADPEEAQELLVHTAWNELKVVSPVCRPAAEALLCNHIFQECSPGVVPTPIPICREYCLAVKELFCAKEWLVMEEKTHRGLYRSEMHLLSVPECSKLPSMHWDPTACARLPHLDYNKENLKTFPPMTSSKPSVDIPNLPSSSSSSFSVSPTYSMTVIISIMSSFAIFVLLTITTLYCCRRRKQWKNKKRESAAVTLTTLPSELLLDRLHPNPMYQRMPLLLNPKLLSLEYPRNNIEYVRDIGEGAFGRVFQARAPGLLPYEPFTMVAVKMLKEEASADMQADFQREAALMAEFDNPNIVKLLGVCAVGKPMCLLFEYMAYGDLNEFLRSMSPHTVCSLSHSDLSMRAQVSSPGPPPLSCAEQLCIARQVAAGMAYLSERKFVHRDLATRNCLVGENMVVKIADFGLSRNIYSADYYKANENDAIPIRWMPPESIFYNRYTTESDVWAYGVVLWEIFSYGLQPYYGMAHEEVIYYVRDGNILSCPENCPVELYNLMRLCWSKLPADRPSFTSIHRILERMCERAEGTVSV

[3] = molecular target: Tyrosine-protein kinase Fer (Homo sapiens) (UniProt P16591); assay: Inhibition of human recombinant FER at 40 nM in presence of ATP by radiometric assay relative to control
[4] = molecular target: Leukocyte tyrosine kinase receptor (Homo sapiens) (UniProt P29376); assay: Inhibition of human recombinant LTK at 500 nM related to control ULK1
[5] = molecular target: RAC-alpha serine/threonine-protein kinase (Homo sapiens) (UniProt P31749); assay: Inhibition of human recombinant AKT1 at 500 nM related to control ULK1
[6] = molecular target: Serine/threonine-protein kinase MRCK beta (Homo sapiens) (UniProt Q9Y5S2); assay: Inhibition of human recombinant MRCKb at 500 nM related to control ULK1
[7] = molecular target: Dual specificity mitogen-activated protein kinase kinase 2 (Homo sapiens) (UniProt P36507); assay: Inhibition of human recombinant MAP2K2 at 500 nM in presence of ATP by radiometric assay relative to control
[8] = molecular target: Calcium/calmodulin-dependent protein kinase kinase 2 (Homo sapiens) (UniProt Q96RR4); assay: Inhibition of human recombinant CaMKK2 at 500 nM related to control ULK1
[9] = molecular target: Cyclin-dependent kinase-like 3 (Homo sapiens) (UniProt Q8IVW4); assay: Inhibition of human recombinant CDKL3 at 500 nM in presence of ATP by radiometric assay relative to control
[10] = molecular target: Mitogen-activated protein kinase kinase kinase kinase 4 (Homo sapiens) (UniProt O95819); assay: Inhibition of human recombinant HGK at 500 nM in presence of ATP by radiometric assay relative to control
[11] = molecular target: Rho-associated protein kinase 2 (Homo sapiens) (UniProt O75116); assay: Inhibition of human recombinant ROCK2 at 500 nM related to control ULK1
[12] = molecular target: G protein-coupled receptor kinase 6 (Homo sapiens) (UniProt P43250); assay: Inhibition of human recombinant GPRK6 at 15 nM in presence of ATP by radiometric assay relative to control
[13] = molecular target: Death-associated protein kinase 2 (Homo sapiens) (UniProt Q9UIK4); assay: Inhibition of human recombinant DAPK2 at 15 nM in presence of ATP by radiometric assay relative to control
[14] = molecular target: Hepatocyte growth factor receptor (Homo sapiens) (UniProt P08581); assay: Inhibition of human recombinant MET at 15 nM related to control ULK1
[15] = molecular target: Tyrosine-protein kinase Fer (Homo sapiens) (UniProt P16591); assay: Inhibition of human recombinant FER at 15 nM related to control ULK1
[16] = molecular target: T2, Testis-specific serine/threonine-protein kinase 4 (Homo sapiens) (UniProt Q6SA08); assay: Inhibition of human recombinant TSSK4 at 15 nM in presence of ATP by radiometric assay relative to control
T2 sequence (whole entry): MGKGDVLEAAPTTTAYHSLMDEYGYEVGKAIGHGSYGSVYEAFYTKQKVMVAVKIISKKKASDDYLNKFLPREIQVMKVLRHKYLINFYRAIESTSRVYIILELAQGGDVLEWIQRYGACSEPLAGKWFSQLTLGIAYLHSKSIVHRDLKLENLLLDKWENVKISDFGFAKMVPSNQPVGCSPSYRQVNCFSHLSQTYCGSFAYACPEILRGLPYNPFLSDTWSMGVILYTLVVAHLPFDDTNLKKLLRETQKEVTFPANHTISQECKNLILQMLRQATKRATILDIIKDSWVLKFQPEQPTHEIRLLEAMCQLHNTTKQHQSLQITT

[17] = molecular target: Serine/threonine-protein kinase ATR (Homo sapiens) (UniProt Q13535); assay: Inhibition of human recombinant ATR at 15 nM in presence of ATP by radiometric assay relative to control
Summary of the method: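 Panel of 327 recombinant human kinases, each assayed in vitro by radiometric activity assay in duplicate at a single inhibitor concentration per compound, chosen with reference to its ULK1 inhibition. Activity remaining was expressed as percent of vehicle control, and percent inhibition was calculated as 100 minus percent activity remaining.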

[18] = molecular target: Mitogen-activated protein kinase kinase kinase kinase 4 (Homo sapiens) (UniProt O95819); assay: Inhibition of human recombinant HGK at 15 nM in presence of ATP by radiometric assay relative to control
[19] = molecular target: Serine/threonine-protein kinase 32C (Homo sapiens) (UniProt Q86UX6); assay: Inhibition of human recombinant YANK3 at 15 nM in presence of ATP by radiometric assay relative to control
[20] = molecular target: Ephrin type-A receptor 4 (Homo sapiens) (UniProt P54764); assay: Inhibition of human recombinant EphA4 at 15 nM related to control ULK1

Sequence of Mitogen-activated protein kinase kinase kinase kinase 4 (Homo sapiens) (O95819 2-1239 limits assumed): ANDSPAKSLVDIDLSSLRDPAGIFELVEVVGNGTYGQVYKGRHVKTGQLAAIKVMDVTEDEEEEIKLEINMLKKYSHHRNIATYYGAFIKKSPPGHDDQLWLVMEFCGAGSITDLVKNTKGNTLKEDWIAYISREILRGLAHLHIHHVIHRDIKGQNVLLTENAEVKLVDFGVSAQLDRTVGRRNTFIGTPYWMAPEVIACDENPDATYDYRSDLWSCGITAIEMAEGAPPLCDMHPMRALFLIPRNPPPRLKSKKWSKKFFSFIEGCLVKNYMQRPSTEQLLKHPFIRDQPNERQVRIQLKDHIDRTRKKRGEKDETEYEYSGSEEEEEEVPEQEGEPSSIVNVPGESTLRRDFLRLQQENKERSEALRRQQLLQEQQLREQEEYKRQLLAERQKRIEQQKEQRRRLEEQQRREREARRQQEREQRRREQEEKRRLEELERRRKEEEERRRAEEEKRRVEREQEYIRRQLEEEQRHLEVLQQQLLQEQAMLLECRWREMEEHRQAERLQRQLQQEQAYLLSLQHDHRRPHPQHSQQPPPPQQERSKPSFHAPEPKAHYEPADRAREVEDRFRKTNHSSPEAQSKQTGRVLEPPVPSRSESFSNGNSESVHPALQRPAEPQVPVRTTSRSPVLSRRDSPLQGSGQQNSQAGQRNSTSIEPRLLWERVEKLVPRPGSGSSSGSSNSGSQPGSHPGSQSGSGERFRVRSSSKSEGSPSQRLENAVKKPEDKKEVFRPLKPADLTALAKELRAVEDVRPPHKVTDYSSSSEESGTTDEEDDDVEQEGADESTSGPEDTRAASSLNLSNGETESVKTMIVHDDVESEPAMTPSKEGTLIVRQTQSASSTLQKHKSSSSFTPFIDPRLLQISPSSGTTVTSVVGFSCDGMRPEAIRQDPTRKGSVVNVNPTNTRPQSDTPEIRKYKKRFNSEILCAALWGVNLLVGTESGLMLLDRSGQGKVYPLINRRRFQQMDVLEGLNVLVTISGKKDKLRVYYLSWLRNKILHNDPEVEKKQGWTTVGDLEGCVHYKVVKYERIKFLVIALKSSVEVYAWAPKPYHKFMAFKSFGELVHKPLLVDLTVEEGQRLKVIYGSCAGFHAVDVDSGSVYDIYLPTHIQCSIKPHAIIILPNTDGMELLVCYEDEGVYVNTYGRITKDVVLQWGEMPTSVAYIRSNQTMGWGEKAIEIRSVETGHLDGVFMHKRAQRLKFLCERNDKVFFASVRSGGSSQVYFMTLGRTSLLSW
Sequence of Tyrosine-protein kinase Fer (Homo sapiens) (P16591 whole entry, looked up): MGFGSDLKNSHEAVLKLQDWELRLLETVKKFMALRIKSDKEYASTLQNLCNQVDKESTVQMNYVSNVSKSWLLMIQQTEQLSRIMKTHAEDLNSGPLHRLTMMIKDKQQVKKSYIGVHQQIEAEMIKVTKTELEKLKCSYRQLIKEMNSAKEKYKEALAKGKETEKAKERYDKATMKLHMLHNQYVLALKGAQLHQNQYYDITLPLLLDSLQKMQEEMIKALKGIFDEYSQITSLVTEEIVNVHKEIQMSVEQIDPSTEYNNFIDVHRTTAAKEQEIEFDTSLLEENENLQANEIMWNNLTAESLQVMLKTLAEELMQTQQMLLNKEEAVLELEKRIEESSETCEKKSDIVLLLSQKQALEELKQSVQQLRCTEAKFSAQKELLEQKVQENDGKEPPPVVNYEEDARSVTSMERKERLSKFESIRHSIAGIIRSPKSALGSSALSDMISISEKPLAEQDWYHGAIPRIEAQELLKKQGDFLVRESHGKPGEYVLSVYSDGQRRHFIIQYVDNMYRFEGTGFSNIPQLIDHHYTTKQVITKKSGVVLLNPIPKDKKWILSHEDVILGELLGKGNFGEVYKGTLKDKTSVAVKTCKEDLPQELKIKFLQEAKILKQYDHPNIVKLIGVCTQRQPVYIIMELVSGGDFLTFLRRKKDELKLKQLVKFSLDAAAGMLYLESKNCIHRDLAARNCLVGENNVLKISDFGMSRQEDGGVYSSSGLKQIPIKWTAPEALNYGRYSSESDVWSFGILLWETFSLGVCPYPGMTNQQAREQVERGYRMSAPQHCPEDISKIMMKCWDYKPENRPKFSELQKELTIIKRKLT
Sequence of Cyclin-dependent kinase-like 3 (Homo sapiens) (Q8IVW4 whole entry, looked up): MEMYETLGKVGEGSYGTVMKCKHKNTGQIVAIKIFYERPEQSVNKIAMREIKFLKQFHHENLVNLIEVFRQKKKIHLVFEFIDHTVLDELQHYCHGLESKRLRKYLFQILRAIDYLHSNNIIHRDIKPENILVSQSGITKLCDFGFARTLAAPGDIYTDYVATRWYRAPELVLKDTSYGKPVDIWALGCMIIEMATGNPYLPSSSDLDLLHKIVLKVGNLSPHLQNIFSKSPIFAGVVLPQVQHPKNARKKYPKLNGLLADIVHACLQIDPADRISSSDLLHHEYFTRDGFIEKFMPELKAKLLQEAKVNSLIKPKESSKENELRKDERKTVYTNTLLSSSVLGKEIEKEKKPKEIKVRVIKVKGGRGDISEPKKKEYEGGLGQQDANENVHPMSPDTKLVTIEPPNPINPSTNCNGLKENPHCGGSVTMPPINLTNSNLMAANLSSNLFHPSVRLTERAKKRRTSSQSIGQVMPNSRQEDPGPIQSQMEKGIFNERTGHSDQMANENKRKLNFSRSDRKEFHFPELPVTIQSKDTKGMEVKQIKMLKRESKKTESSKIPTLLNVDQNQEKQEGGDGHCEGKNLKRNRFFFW
Sequence of Rho-associated protein kinase 2 (Homo sapiens) (O75116 whole entry, looked up): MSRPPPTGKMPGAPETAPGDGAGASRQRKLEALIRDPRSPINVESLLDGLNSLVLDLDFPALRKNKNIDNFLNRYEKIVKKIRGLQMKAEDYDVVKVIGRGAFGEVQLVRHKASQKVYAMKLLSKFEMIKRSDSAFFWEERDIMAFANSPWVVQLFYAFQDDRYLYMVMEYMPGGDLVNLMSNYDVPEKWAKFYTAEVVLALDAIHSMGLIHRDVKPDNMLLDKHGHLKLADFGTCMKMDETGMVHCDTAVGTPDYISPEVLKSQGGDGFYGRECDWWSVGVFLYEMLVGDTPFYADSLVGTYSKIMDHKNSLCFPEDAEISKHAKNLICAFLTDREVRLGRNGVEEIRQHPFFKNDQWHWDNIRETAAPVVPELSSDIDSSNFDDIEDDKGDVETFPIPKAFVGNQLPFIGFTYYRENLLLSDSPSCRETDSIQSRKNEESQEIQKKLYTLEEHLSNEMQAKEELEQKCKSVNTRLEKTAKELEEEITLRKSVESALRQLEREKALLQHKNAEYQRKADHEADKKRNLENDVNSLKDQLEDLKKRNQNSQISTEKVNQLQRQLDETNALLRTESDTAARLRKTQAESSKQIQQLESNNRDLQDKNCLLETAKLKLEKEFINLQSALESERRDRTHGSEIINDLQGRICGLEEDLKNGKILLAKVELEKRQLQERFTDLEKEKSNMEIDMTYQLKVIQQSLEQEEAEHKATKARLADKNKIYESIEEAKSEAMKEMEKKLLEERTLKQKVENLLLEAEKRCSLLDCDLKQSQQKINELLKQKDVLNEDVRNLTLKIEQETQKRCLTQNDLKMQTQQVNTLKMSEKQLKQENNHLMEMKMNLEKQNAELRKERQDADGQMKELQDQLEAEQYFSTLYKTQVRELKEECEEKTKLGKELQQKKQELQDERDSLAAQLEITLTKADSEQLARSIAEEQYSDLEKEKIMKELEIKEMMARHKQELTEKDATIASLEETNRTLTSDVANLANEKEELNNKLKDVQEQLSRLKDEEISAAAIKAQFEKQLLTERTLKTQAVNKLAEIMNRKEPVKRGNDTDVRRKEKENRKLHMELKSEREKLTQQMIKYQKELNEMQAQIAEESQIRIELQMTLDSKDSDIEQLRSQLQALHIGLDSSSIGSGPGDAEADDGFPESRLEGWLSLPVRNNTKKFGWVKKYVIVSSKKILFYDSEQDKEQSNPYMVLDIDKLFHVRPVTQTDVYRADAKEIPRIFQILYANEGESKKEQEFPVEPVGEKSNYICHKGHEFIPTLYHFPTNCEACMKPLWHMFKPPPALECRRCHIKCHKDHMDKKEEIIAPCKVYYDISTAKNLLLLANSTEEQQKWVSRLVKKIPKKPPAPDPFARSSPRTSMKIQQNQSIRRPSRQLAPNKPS
Sequence of Dual specificity mitogen-activated protein kinase kinase 2 (Homo sapiens) (P36507 whole entry): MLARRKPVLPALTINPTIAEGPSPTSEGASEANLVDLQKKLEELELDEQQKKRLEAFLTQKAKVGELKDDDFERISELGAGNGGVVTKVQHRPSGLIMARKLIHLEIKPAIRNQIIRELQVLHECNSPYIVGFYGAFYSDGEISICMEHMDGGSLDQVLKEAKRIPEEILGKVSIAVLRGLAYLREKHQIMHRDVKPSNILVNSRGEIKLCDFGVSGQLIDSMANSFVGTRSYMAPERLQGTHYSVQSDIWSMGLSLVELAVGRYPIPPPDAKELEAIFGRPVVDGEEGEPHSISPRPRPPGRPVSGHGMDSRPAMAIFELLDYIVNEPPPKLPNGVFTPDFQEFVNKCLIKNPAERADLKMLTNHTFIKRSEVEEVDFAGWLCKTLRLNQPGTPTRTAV
Sequence of RAC-alpha serine/threonine-protein kinase (Homo sapiens) (P31749 whole entry): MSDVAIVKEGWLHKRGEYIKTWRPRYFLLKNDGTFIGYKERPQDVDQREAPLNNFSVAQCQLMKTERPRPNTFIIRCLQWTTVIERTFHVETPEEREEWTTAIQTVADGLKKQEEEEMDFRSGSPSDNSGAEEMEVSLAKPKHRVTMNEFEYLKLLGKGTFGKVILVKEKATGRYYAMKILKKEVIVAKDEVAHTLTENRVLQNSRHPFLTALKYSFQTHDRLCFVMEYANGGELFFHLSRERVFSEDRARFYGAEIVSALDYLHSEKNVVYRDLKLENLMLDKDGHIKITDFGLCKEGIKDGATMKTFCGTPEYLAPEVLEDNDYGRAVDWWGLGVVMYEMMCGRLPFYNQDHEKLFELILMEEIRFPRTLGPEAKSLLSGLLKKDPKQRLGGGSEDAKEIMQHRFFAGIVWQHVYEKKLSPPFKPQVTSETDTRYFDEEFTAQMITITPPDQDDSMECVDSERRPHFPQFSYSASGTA

## O=C(N[C@@H](C1CC1)C(F)(F)F)c1cc(-c2cnn3cc(-c4ccc(F)cc4)cnc23)cs1
[1]
  fold change (FC): 0
[2]
  inhibition: 13%
[3]
  inhibition: 0%

## CNC(=O)c1ccccc1Oc1nc(Nc2cc(OC)c(OC)c(OC)c2)ncc1Br
[4]
  fold change (FC): 0.04
[5]
  fold change (FC): 0
[6]
  fold change (FC): 0
[7]
  inhibition: 0%
[8]
  fold change (FC): 0.05
[9]
  inhibition: 0%
[10]
  inhibition: 0%
[11]
  fold change (FC): 0

## CC(C)[C@H](NC(=O)c1cc(-c2cnn3cc(-c4ccc(OCCN5CCCCC5)cc4)cnc23)cs1)C(F)(F)F
[12]
  inhibition: 0%
[13]
  inhibition: 6%
[14]
  fold change (FC): 0
[15]
  fold change (FC): 0
[16]
  inhibition: 0%
[17]
  inhibition: 4%
[18]
  inhibition: 0%
[19]
  inhibition: 3%
[20]
  fold change (FC): 0
